Compound activity: PubChem BioAssay, Sanford-Burnham Center for Chemical Genomics
CendR NRP1 mod – modulators of CendR peptide binding to human neuropilin-1; hit rate 0.85% among 360,000; FAM-RPARPAR peptide binding to NRP-1, fluorescence polarization; inhibition, % at 25 µM; AID 602438; O14786;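 active = inhibition or corrected inhibition above about 18%, plus a signal ratio from 0.5 to 1.5, limit read from the data, passing the limit was not always enough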
hiPSC survival – enhancers of human iPSC single-cell survival. survival enhancement, % at 20 µM. AID 602274. hit rate 0.044% among 360,000. hiPSC single-cell survival, ATPlite luminescence; 100% = ROCK inhibitor wells, 0% = DMSO; in the data active = survival enhancement above about 18%;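 also: cells exposed to compounds for 16 hours before the ATP read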
SKN-1 inh – inhibitors of C. elegans SKN-1; hit rate 0.49% among 360,000; C. elegans VP596 Pgst-4::GFP/RFP ratio, acrylamide-induced, 24 h; AID 624304; inhibition, % at 21.8 µM;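 active = interference check ratio from 0.5 to 1.5 plus GFP to RFP signal ratio inhibition reaching or exceeding a fixed threshold, cut at about 30% in these data, passing the limit was not always enough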
MT1-MMP act inh – blocks activation of human MT1-MMP | P50281 | HT1080 RFP-PRO-GFP cells, GFP/RFP ratio fluorescence, overnight; percent of plate control window, DMSO zero | GFP/RFP ratio change, % at 20 µM | hit rate 0.061% among 360,000 | AID 651647;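 active = GFP/RFP ratio change of at least 30% with cell ATP level not reduced by more than half and red fluorescence within 50% of control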
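Material – HT1080 RFP-PRO-GFP cells · Control set – DMSO wells and RFP-L50D-GFP cells · Incubation – overnight cell settling, then overnight compound exposure, 37 °C, 5% CO2 · Compound dosing – single-point 20 µM compound, 1% DMSO · Read-out – GFP/RFP fluorescence ratio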
Each line names hits and unclear results; the compound was inactive in the other large screens. Most compounds without a hit are left out; they make up all but 1.4% or so of the library.

O=S1(=O)CCOC[C@H](Cc2ccccc2)N1Cc1ccc(F)cc1	none
CCCCNc1ccc(C(F)(F)F)cc1S(=O)(=O)NCCc1ccc(F)cc1	none
CCOC(=O)CSc1ccc2nnc(-c3cccnc3)n2n1	none
CC(Cl)C(=O)c1c(N)n(C)c(=O)n(C)c1=O (stereo not drawn)	CendR NRP1 mod 40.0
Cc1nnc(-c2cccc(Br)c2)c2cn(-c3ccccc3)nc12	none
C[C@]12CCC(=O)C=C1C=C[C@@H]1[C@@H]2CC[C@@]2(C)[C@H]1CC[C@@]21CCC(=O)O1	none
O=C(O)c1ccc(-c2nc(-c3ccc(Cl)cc3Cl)cs2)cc1	none
C=CCSc1nnc(-c2cccnc2)o1	none
O=C(N/N=C/C1C(c2ccccc2)C1(Cl)Cl)c1cccc(Cl)c1 (stereo not drawn)	CendR NRP1 mod 24.6
Cc1ccc(OCCC(=O)OCC(=O)c2c(N)n(CC(C)C)c(=O)n(C)c2=O)cc1	CendR NRP1 mod 17.4
COc1ccc2c(c1)CC/C(=C/c1ccccn1)C2=O	none
COC(=O)c1ccc(C(=O)OC)c(NC(=O)CN2CCC(C)CC2)c1	none
CCCCc1nnc(NC(=O)Cc2ccc(OC)c(S(=O)(=O)N3CCOCC3)c2)s1	none
CN(C)CCCN1C(=O)c2cccc3c([N+](=O)[O-])ccc(c23)C1=O	CendR NRP1 mod 28.6
CC(=O)Nc1ccc(Nc2ncnc3c2cnn3-c2ccc(C)cc2C)cc1	none
Cc1nccc(-c2sc(-c3cccs3)nc2C)n1	SKN-1 inh 38.9
Cc1nnc(-c2cccc(Br)c2)c2cn(-c3cccc(Br)c3)nc12	SKN-1 inh 36
CCOC(=O)C1Nc2ccccc2C2C(O)C(O)CC12 (stereo not drawn)	CendR NRP1 mod 27, MT1-MMP act inh 46
CC(Nc1cccc2ccccc12)C(=O)N/N=C/c1ccccn1 (stereo not drawn)	CendR NRP1 mod 39.7
COCCNC(=O)/C(C#N)=C/c1c(N2CCN(c3cccc(Cl)c3)CC2)nc2c(C)cccn2c1=O	CendR NRP1 mod 18.8
CCCc1cc(-c2nc(-c3ccc(Cl)cc3)cs2)ccn1	SKN-1 inh 56
O=[N+]([O-])c1ccc(COc2ccc(CN3CCCCC3)cc2)cc1	SKN-1 inh 39.7
CCOC(=O)[C@]12CCCC=C1N(Cc1ccco1)C(=O)[C@H](CC(=O)N1CCN(C(=O)C3CC3)CC1)C2	none
FC(F)Oc1ccc(NC(=S)NCc2ccccc2)cc1	none
O=C1c2cccc3c([N+](=O)[O-])ccc(c23)C(=O)N1CCc1ccccn1	none
CCOC(=O)C1Nc2ccc(C(F)(F)F)cc2C2c3ccccc3CC12 (stereo not drawn)	none
N#C/C(=C\c1ccc(-c2ccccc2)o1)C(=O)Nn1cnnc1	SKN-1 inh 51
CCCn1c(C(C)Nc2nc(-c3ccc(OC)cc3)cs2)nc2ccccc21 (stereo not drawn)	none
COC(=O)N1N=C(c2ccc(Br)cc2)CC1(O)C(F)(F)F (stereo not drawn)	none
CC(=O)NS(=O)(=O)c1ccc(N=NN2CCOCC2)cc1	CendR NRP1 mod 27.1
O=C(Nc1ccc2snnc2c1)N1CCSCC1	SKN-1 inh 38.8
CSc1ccc(NC(=O)Nc2cccn(Cc3ccccc3F)c2=O)cc1	none
CNC(=S)NNC(=O)c1sc2cc(C(F)(F)F)cnc2c1-c1cccnc1	none
CNc1ccccc1C(C)(C)c1cc(-c2cccc([N+](=O)[O-])c2)no1	none
Cc1ccc(NC(=O)COc2ncnc3c(Cl)cc(Cl)cc23)cc1[N+](=O)[O-]	CendR NRP1 mod 25.1
CCN(CC)S(=O)(=O)c1cccc(NC(=O)COC(=O)CCC(=O)c2cccs2)c1	none
Cc1c(N=C/C=C2\N(C)c3ccccc3C2(C)C)c(=O)n(-c2ccccc2)n1C	none
Cc1nc2ccccc2c(=O)n1/N=C/c1ccccc1Cl	SKN-1 inh 37.9
O=C(Nc1ccc2nn(-c3ccccc3)nc2c1)c1ccco1	none
COc1ccc(N2CCN(C(=O)c3ccc(CSc4ccccc4)cc3)CC2)cc1	none
Cc1ccc(NS(=O)(=O)c2c(C(=O)N3CCCCCC3)c(C)n(C)c2C)c(C)c1	CendR NRP1 mod 26.2
O=C(NC1CS(=O)(=O)CC1NCc1ccccc1)c1ccccc1 (stereo not drawn)	SKN-1 inh 36.5
C=C1CCN(C(C(=O)OC)C(C)C)S(=O)(=O)c2ccccc21 (stereo not drawn)	none
CC1CCCC(NC(=O)CSc2cccc[n+]2[O-])C1C (stereo not drawn)	none
COc1ccc(S(=O)(=O)NC(C)C(=O)NC2CC2)cc1C (stereo not drawn)	CendR NRP1 mod 28
c1ccc(-c2cc3c(N4CCOCC4)ncnc3s2)cc1	SKN-1 inh 38.0
CCCN(CC(=O)Nc1ccccc1C)C(=O)c1ccc(C2SCCS2)cc1	CendR NRP1 mod 25.7
C=CCn1c(SCC(=O)NCc2ccco2)nnc1-c1ccc2ccccc2n1	none
NC1=C(Br)C(=O)c2ccccc2C1=O	none
Cc1ccc(C(=O)OCc2cc(=O)n3ccsc3n2)s1	hiPSC survival 18.5
COc1ccc(CNC(=O)CCCN2C(=O)c3ccccc3C2=O)cc1	none (no result: MT1-MMP act inh)
CCC1COCCS(=O)(=O)N1Cc1cccc(Cl)c1 (stereo not drawn)	none
CCCc1cc(-c2nc(-c3ccc(Br)cc3)cs2)ccn1	none
O=C(C[n+]1ccccc1)N/N=C/c1ccccc1Cl	CendR NRP1 mod 26
CC(Oc1ccc(Cl)cc1Cl)C(=O)Nc1ccncc1 (stereo not drawn)	none
Cc1cc2cc(CNC(=O)c3ccc4c(c3)OCO4)ccc2n1C	CendR NRP1 mod 20
CC(CN1CCCC1)OC(=O)COc1ccccc1 (stereo not drawn)	none
FC(F)(F)c1cnc2c(-c3ccc(Cl)cc3Cl)noc2c1	SKN-1 inh 32
CC(NC(=O)C1CCCN(S(=O)(=O)c2cccs2)C1)c1ccccc1 (stereo not drawn)	none
N#CC1=C(N)NC(SCc2ccc(Br)cc2)=C(C#N)C12CCCCC2	none
Cc1ccc(C(=O)O)cc1NC(=O)Nc1cccc2ccccc12	CendR NRP1 mod 22.5
c1ccc(OCCCCN2CCCCC2)cc1	none
Nc1cc(-c2ccccc2)nn1Cc1ccccc1	CendR NRP1 mod 41.3
Cc1ccc(OCC(=O)Sc2ccc(C)cc2)cc1	SKN-1 inh 56
O=C1c2ccccc2S(=O)(=O)N1CCS(=O)(=O)c1ccc(F)cc1	none
CC(C)[C@H](NC(=O)c1c(F)cccc1F)C(=O)OCC(=O)NNC(=O)c1ccccc1	CendR NRP1 mod 21.1
O=c1[nH][nH]c(=O)c2cc([N+](=O)[O-])ccc12	none
Cc1ccc(O)c(CNCCNCc2cc(C)ccc2O)c1	CendR NRP1 mod 25.2 (no result: MT1-MMP act inh)
Cn1ccc(-c2ccccc2)n1	none
O=S(=O)(c1ccc(Br)cc1Cl)N1CCN(CCO)CC1	none
C=CCSc1nnc(-c2ccc(Cl)cc2Cl)o1	SKN-1 inh 86 (no result: MT1-MMP act inh)
C[C@@H]1CN([C@H](C)CO)C(=O)c2cc(Br)cnc2O[C@@H]1CN(C)C(=O)NC1CCCC1	none
